Data from article PMC4188730 (European journal of medicinal chemistry, 2014).
Entries after “also recorded” stand apart in the source; their conditions may differ.

What was measured:
HDAC isoforms = conditions: cited from earlier work
[1] = system: HCT116 colorectal cancer cell line; test: Cytoproliferation; assay type: cell-based; conditions: for effect on cell growth: HCT116, 96 hours, up to the highest concentration tested, 5 μM; for effect on cytoproliferation at lower concentrations: HCT116, 0.01, 0.1 and 1.0 nM (data not shown)
How it was run: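 HCT116 colorectal carcinoma cells seeded at 3×10⁴ cells/well in quadruplicate, attached overnight. Medium then replaced with fresh medium containing test compound; incubated 96 hours at 37 °C, 5% CO₂. CellTiter 96 One Solution MTS reagent added for 1.5 h at 37 °C, absorbance read at 490 nm. Points are mean of two experiments, 4 replicates each, with SEM.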

[2] = system: global H3K9 acetylation in HCT116 cells; test: Western blot of global histone H3K9 acetylation; assay type: cell-based; conditions: HCT116, 24 hours, 100 nM and 1 μM; for induction of global H3K9 (H3) acetylation: 10 nM; for concentration at which increase of global H3K9 acetylation was observed: tested at 10 nM
How it was run: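 HCT116 cells exposed 24 hours to test compound at 10 nM, 100 nM or 1 μM, or to DMSO. Lysed in RIPA buffer (50 mmol/L Tris-HCl, 1% NP-40, 0.25% deoxycholate, 150 mmol/L NaCl, 50 mmol/L NaF). Protein quantified by DC assay, 30 μg/lane run on SDS-PAGE. Blots probed for acetyl-H3 with β-actin loading control, detected by dye-conjugated secondaries on infrared scanner.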

recombinant HDAC6 = target: T1, recombinant HDAC6 (Homo sapiens, UniProt Q9UBN7); test: Fluorimetric HDAC activity assay, recombinant HDAC6; assay type: biochemical; conditions: 0–5 μM
T1 sequence (Q9UBN7 1-1215): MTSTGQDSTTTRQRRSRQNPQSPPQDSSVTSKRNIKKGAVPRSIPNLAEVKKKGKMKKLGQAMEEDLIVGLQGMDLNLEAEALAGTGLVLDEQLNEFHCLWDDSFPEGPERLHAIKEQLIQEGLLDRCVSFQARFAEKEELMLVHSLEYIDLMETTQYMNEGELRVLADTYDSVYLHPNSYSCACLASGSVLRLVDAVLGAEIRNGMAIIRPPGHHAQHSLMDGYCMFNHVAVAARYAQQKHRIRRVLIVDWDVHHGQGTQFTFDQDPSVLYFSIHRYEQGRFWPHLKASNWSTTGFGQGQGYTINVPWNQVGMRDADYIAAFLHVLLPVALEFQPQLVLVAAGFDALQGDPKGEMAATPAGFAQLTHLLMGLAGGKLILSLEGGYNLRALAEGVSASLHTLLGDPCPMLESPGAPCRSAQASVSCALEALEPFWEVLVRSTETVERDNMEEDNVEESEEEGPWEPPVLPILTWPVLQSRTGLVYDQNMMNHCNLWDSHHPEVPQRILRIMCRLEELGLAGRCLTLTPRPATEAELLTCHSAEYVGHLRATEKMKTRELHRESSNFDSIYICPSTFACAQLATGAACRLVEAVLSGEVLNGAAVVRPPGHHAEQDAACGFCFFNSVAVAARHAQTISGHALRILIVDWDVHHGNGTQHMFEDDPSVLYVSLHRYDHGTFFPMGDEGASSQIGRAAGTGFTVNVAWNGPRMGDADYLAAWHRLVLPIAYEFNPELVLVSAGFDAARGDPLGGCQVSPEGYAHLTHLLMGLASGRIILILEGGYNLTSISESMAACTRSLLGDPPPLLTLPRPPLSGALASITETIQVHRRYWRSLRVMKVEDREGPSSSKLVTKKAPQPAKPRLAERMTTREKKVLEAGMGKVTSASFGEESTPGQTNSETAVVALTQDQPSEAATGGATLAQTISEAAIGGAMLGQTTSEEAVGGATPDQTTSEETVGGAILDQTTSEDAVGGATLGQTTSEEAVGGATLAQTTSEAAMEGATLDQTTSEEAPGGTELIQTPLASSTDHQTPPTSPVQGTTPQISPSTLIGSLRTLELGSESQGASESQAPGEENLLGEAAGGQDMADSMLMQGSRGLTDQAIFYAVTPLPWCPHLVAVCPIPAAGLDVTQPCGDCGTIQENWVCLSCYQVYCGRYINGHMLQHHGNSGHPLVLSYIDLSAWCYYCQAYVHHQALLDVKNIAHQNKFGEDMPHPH

recombinant HDAC1 = recombinant HDAC1 (Homo sapiens, UniProt Q13547); test: Fluorimetric HDAC activity assay, recombinant HDAC1; assay type: biochemical; conditions: at 0.1 μM, 1 hour
Chain of recombinant HDAC1 (Q13547 whole entry): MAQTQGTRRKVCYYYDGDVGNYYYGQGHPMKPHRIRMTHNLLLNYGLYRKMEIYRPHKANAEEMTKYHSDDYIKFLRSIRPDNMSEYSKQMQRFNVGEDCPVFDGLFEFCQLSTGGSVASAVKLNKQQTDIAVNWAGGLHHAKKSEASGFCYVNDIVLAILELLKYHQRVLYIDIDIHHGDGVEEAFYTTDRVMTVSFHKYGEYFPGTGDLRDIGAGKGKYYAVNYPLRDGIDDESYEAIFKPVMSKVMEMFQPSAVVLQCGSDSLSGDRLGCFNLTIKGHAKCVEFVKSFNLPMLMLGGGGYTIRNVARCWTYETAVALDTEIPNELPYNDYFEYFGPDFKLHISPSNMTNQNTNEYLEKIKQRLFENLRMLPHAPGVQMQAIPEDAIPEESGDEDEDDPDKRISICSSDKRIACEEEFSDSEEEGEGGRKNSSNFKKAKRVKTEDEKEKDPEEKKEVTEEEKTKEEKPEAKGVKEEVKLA

human cancer cells = conditions: cited from earlier work

| Structure (SMILES) | effect on cell growth [1] | induction of global H3K9 (H3) acetylation [2] | concentration at which increase of global H3K9 acetylation was observed [2] [nM] | further results |
| --- | --- | --- | --- | --- |
| CCCCCCCC(=O)SCCC=CC1CC(=O)NCc2nc(cs2)C2=NC(C)(CS2)C(=O)NC(C(C)C)C(=O)O1 (single isomer, unassigned) [enantiomer of largazole] |  |  |  | potency in inhibiting HDAC isoforms relative to largazole (HDAC isoforms): three times less potent |
| CCCCCCCC(=O)SCC/C=C/[C@@H]1CC(=O)NCc2nc(cs2)C2=N[C@](C)(CS2)C(=O)N[C@@H](C(C)C)C(=O)O1 [Analogue 12] | minimal effect | very little induction; also recorded: slight increase; also recorded: no change; also recorded: slight induction |  |  |
| CCCCCCCC(=O)SCC/C=C/[C@@H]1CC(=O)NCc2nc(cs2)C2=N[C@@](C)(CS2)C(=O)N[C@H](Cc2cccc3ccccc23)C(=O)O1 [Analogue 16a] | minimal effect; also recorded: no effect | very little induction; also recorded: no change; also recorded: failed to induce |  | HDAC6 specific inhibition (comparison among analogues) (recombinant HDAC6): least amount |
| C=CCC1NC(=O)C2(C)CSC(=N2)c2csc(n2)CNC(=O)CC(C=CCCSC(=O)CCCCCCC)OC1=O (stereo not shown) [Analogue 16b] | significant effect | greatest induction; also recorded: robust induction | 100 | effect on cytoproliferation at lower concentrations [1]: No significant effect |
| CCCCCCCC(=O)SCC/C=C/[C@@H]1CC(=O)NCc2nc(cs2)C2=N[C@@](C)(CS2)C(=O)N[C@@H](Cc2cccc3ccccc23)C(=O)O1 [Analogue 16c] | significant effect | greatest induction; also recorded: robust induction | 10 | effect on cytoproliferation at lower concentrations [1]: No significant effect; inhibition of HDAC1 activity (recombinant HDAC1): about 15% |
| CCCCCCCC(=O)SCCC=CC1CC(=O)NCc2nc(cs2)C2=NC(C)(CS2)C(=O)NC(C(C)C)C(=O)O1 (stereo not shown) [C-2 epimer of largazole] |  |  |  | inhibitory potency against HDAC isoforms (HDAC isoforms): sub-micromolar |
| CCCCCCCC(=O)SCCC=CC1CC(=O)NCc2nc(cs2)C2=NC(C)(CS2)C(=O)NC(Cc2ccc(O)cc2)C(=O)O1 [L-tyrosine analogue] |  |  |  | selectivity toward human cancer cells over normal cells (human cancer cells): 100 fold |
| CCCCCCCC(=O)SCC/C=C/[C@@H]1CC(=O)NCc2nc(cs2)C2=N[C@@](C)(CS2)C(=O)N[C@@H](C(C)C)C(=O)O1 [largazole, reference compound] |  |  | 10 | GI50 ([1]; Homo sapiens, HCT-116, 96 h): < 10 nM |
